Reference: ChEMBL document CHEMBL5661968, “Antitumor activity of ZSTK474, a new phosphatidylinositol 3-kinase inhibitor” (J Natl Cancer Inst, 2006)
Activity calls are given as the source filed them. The calls are words filed in the database; no cut-off is given here.

Experiments:
[1] = test system: A549; experiment: Growth inhibition of human A549 cells measured after 48 hrs by sulforhodamine B assay; format: functional
Procedure, shortened: (§1)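 JFCR39 panel lines were grown in RPMI 1640 with 5% FBS, penicillin and streptomycin at 37 °C in 5% CO2. After 48 h of drug exposure, total cellular protein was measured by sulforhodamine B staining. GI50 was calculated by a previously described method.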

[2] = test system: A549; experiment: Reversible inhibition of PI3K in human A549 cell lysate at 1 uM preincubated with compound for 5 mins followed by [gamma-32p]-ATP addition measured after 20 mins by immunoprecipitation based liquid scintillation spectroscopic analysis; format: subcellular; details: time 25.0 min
Procedure, shortened: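 Anti-p85 immunoprecipitates from A549 lysate treated 5 min with 1 μM compound, then split: one aliquot washed four times in 100 mM NaCl, 20 mM Tris pH 7.5 to remove free inhibitor, the other unwashed; both assayed with [γ-32P]ATP and phosphatidylinositol, PI3P counted by scintillation.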

[3] = molecular target: Mitogen-activated protein kinase 1 (Homo sapiens) (UniProt P28482); experiment: Inhibition of ERK2 phosphorylation at Thr-202/Tyr-204 residues in human A549 cells measured after 3 hrs by immunoblotting analysis; details: dose <= 2.0 µM
Chain of Mitogen-activated protein kinase 1 (Homo sapiens) (P28482 whole entry): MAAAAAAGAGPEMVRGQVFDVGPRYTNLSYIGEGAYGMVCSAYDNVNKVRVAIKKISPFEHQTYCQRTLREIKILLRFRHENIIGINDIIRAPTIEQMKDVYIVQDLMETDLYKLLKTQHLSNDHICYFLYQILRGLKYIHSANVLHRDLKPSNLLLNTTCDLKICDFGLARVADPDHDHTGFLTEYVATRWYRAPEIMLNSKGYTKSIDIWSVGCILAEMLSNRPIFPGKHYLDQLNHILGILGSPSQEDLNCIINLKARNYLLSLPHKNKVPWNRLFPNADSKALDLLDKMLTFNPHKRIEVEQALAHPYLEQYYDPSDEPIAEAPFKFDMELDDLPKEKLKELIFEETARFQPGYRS

[4] = test system: HCT-15; experiment: Growth inhibition of human HCT-15 cells measured after 48 hrs by sulforhodamine B assay; format: functional; procedure, shortened: as §1
[5] = test system: DU-145; experiment: Growth inhibition of human DU-145 cells measured after 48 hrs by sulforhodamine B assay; format: functional; procedure, shortened: as §1
[6] = test system: OVCAR-5; experiment: Growth inhibition of human OVCAR-5 cells measured after 48 hrs by sulforhodamine B assay; format: functional; procedure, shortened: as §1
[7] = test system: HCT-116; experiment: Growth inhibition of human HCT-116 cells measured after 48 hrs by sulforhodamine B assay; format: functional; procedure, shortened: as §1
[8] = test system: B16-F10; experiment: Antitumor activity against mouse B16-F10 cells implanted in BDF1 mouse assessed as tumor size relative to control (T/C) at 400 mg/kg, po administered daily measured after 14 days; details: 336 h
[9] = test system: A549; experiment: (§2) Inhibition of PI3K in human A549 cell lysate preincubated with compound for 5 mins followed by [gamma-32p]-ATP addition measured after 20 mins by immunoprecipitation based liquid scintillation spectroscopic analysis; format: subcellular; details: dose 0.01-1 µM, time 25.0 min
Procedure, shortened: (§3)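 PI3K immunoprecipitated with anti-p85 polyclonal antibody and protein G–agarose from A549 lysate (2–4 mg/mL protein), washed, suspended in buffer C (100 mM NaCl, 20 mM Tris pH 7.5) with 200 μg/mL phosphatidylinositol; compound preincubated 5 min at 25 °C; reaction started with [γ-32P]ATP (20 μM final) and 20 mM MgCl2, run 20 min at 25 °C; PI3P separated by TLC, counted by scintillation; activity as % of no-compound cpm.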

[10] = as §2; format: subcellular; procedure, shortened: as §3
[11] = test system: SNB-75; experiment: Growth inhibition of human SNB-75 cells measured after 48 hrs by sulforhodamine B assay; format: functional; procedure, shortened: as §1
[12] = test system: B16-F10; experiment: Antitumor activity against mouse B16-F10 cells implanted in BDF1 mouse assessed as tumor size relative to control (T/C) at 100 mg/kg, po administered daily measured after 14 days; details: 336 h
[13] = test system: NCI-H522; experiment: Growth inhibition of human NCI-H522 cells measured after 48 hrs by sulforhodamine B assay; format: functional; procedure, shortened: as §1
[14] = test system: NCI-H226; experiment: Growth inhibition of human NCI-H226 cells measured after 48 hrs by sulforhodamine B assay; format: functional; procedure, shortened: as §1
[15] = test system: MKN-1; experiment: Growth inhibition of human MKN-1 cells measured after 48 hrs by sulforhodamine B assay; format: functional; procedure, shortened: as §1

GI50 [1]: 0.501 µM | inhibition [2]: Active | inhibition [3]: inactive | GI50 [4]: 0.513 µM | GI50 [5]: 0.912 µM | GI50 [6]: 0.813 µM | GI50 [7]: 1.51 µM | Activity [9]: Dose-Dependent Effect | IC50 [10]: 0.037 µM | GI50 [13]: 0.151 µM | GI50 [14]: 0.12 µM | GI50 [15]: 0.224 µM
SMILES: FC(F)c1nc2ccccc2n1-c1nc(N2CCOCC2)nc(N2CCOCC2)n1 [ZSTK-474]
T/C at 400 mg/kg [8]: 4.9% | GI50 [11]: 0.0457 µM | T/C at 100 mg/kg [12]: 28.5%
